ChEMBL document CHEMBL2021854, “2-Aminopyrimidine based 4-aminoquinoline anti-plasmodial agents. Synthesis, biological activity, structure-activity relationship and mode of action studies” (Eur J Med Chem, 2012)

Assays:
Plasmodium falciparum [1] = experiment: Antiplasmodial activity chloroquine-sensitive Plasmodium falciparum 3D7 infected in human A+ erythrocytes assessed as inhibition of [3H]-hypoxanthine incorporation after 24 hrs by scintillation counting; format: functional, organism-based
Plasmodium falciparum [2] = experiment: Antiplasmodial activity chloroquine-resistant Plasmodium falciparum K1 infected in human A+ erythrocytes assessed as inhibition of [3H]-hypoxanthine incorporation after 24 hrs by scintillation counting; format: functional, organism-based
Plasmodium falciparum [3] = experiment: Resistant factor, ratio of IC50 for chloroquine-resistant Plasmodium falciparum K1 to IC50 for chloroquine-sensitive Plasmodium falciparum 3D7; format: functional
Outline: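 Resistance factor computed as IC50 against K1 divided by IC50 against 3D7, both from the [3H]hypoxanthine incorporation assay.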

MDCK = experiment: Cytotoxicity against MDCK cells assessed as cell viability by colorimetric formazan-based MTS assay; design: species or system Canis lupus familiaris; conditions: dog, mdck
Outline: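 Cytotoxicity on MDCK cells; 50% cytotoxic concentration from cell viability measured by colorimetric formazan-based MTS assay.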

[4] = Cytotoxicity against MDCK cells assessed as minimum compound concentration required to causes microscopically detectable alteration of normal cell morphology; format: cell-based, Canis lupus familiaris; conditions: dog
Outline: (§1)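 Confluent, non-proliferating cell cultures were exposed to the compounds. The endpoint was the minimum concentration producing a microscopically detectable alteration of normal cell morphology.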

[5] = Selectivity index, ratio of CC50 for MDCK cells to IC50 for chloroquine-resistant Plasmodium falciparum K1; format: functional
Outline: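 Selectivity index computed as MTS-based CC50 on MDCK cells divided by IC50 against P. falciparum K1.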

[6] = Cytotoxicity against african green monkey Vero cells assessed as minimum compound concentration required to causes microscopically detectable alteration of normal cell morphology; format: cell-based; conditions: chlorocebus sabaeus; outline: as §1
Human respirovirus 3 = experiment: Antiviral activity against Parainfluenza-3 virus infected in african green monkey Vero cells assessed as inhibition of virus-induced cytopathogenicity after 4 days; format: functional, organism-based; conditions: Human respirovirus 3, Vero, 96 h
Outline: (§2)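 Confluent HEL, Vero or HeLa monolayers were inoculated with 100 CCID50 of virus in the presence of varying concentrations of compound. Cytopathicity was scored when it reached completion in untreated, virus-infected control cultures.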

[7] = test system: Mammalian orthoreovirus 1; experiment: Antiviral activity against Reovirus-1 infected in african green monkey Vero cells assessed as inhibition of virus-induced cytopathogenicity after 4 days; format: functional, organism-based; conditions: Mammalian orthoreovirus 1, Vero, 96 h; outline: as §2
Sindbis virus = experiment: Antiviral activity against Sindbis virus infected in african green monkey Vero cells assessed as inhibition of virus-induced cytopathogenicity after 4 days; format: functional, organism-based; conditions: 96 h; outline: as §2
Coxsackievirus B4 [8] = experiment: Antiviral activity against Coxsackie virus B4 infected in african green monkey Vero cells assessed as inhibition of virus-induced cytopathogenicity after 4 days; format: functional, organism-based; conditions: Enterovirus B, 96 h; outline: as §2
Punta Toro virus = experiment: Antiviral activity against Punta Toro virus infected in african green monkey Vero cells assessed as inhibition of virus-induced cytopathogenicity after 4 days; format: functional, organism-based; conditions: 96 h; outline: as §2
Human alphaherpesvirus 1 [9] = experiment: Antiviral activity against HSV1 KOS infected in HEL cells assessed as inhibition of virus-induced cytopathogenicity after 4 days; format: functional, organism-based; conditions: Human alphaherpesvirus 1, KOS, 96 h
Outline: (§3)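 Confluent HEL or HeLa monolayers infected with 100 CCID50 of virus in the presence of varying compound concentrations.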

Human alphaherpesvirus 2 = experiment: Antiviral activity against HSV2 G infected in HEL cells assessed as inhibition of virus-induced cytopathogenicity after 4 days; format: functional, organism-based; conditions: Human alphaherpesvirus 2, strain G, 96 h; outline: as §2
[10] = test system: Vesicular stomatitis virus; experiment: Antiviral activity against Vesicular stomatitis virus infected in HEL cells assessed as inhibition of virus-induced cytopathogenicity after 4 days; format: functional, organism-based; conditions: 96 h; outline: as §3
Human alphaherpesvirus 1 [11] = experiment: Antiviral activity against thymidine kinase-deficient acyclovir-resistant HSV1 KOS infected in HEL cells assessed as inhibition of virus-induced cytopathogenicity after 4 days; format: functional, organism-based; conditions: Human alphaherpesvirus 1, KOS, 96 h; outline: as §3
[12] = Cytotoxicity against human HEL cells assessed as minimum compound concentration required to causes microscopically detectable alteration of normal cell morphology; format: cell-based; outline: as §1
[13] = Cytotoxicity against human HeLa cells assessed as minimum compound concentration required to causes microscopically detectable alteration of normal cell morphology; format: cell-based; outline: as §1
[14] = test system: Vesicular stomatitis virus; experiment: Antiviral activity against Vesicular stomatitis virus infected in HeLa cells assessed as inhibition of virus-induced cytopathogenicity after 4 days; format: functional, organism-based; conditions: 96 h; outline: as §3
Coxsackievirus B4 [15] = experiment: Antiviral activity against Coxsackie virus B4 infected in human HeLa cells assessed as inhibition of virus-induced cytopathogenicity after 4 days; format: functional, organism-based; conditions: Enterovirus B, 96 h; outline: as §2
[16] = test system: Respiratory syncytial virus; experiment: Antiviral activity against Respiratory syncytial virus infected in human HeLa cells assessed as inhibition of virus-induced cytopathogenicity after 4 days; format: functional, organism-based; conditions: 96 h; outline: as §2
Influenza A virus [17] = experiment: Antiviral activity against Influenza A virus H1N1 infected in MDCK cells assessed as reduction visual scoring of virus-induced cytopathogenicity after 4 days; format: functional, organism-based; conditions: 96 h
Outline: (§4)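 MDCK monolayers infected with 100 CCID50 of influenza A (H1N1 or H3N2) or influenza B, with varying compound concentrations. Cytopathicity read when untreated infected controls reached complete CPE.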

Influenza A virus [18] = experiment: Antiviral activity against Influenza A virus H3N2 infected in MDCK cells assessed as reduction visual scoring of virus-induced cytopathogenicity after 4 days; format: functional, organism-based; conditions: 96 h; outline: as §4
Influenza B virus [19] = experiment: Antiviral activity against Influenza B virus infected in MDCK cells assessed as reduction visual scoring of virus-induced cytopathogenicity after 4 days; format: functional, organism-based; conditions: 96 h; outline: as §4
Influenza A virus [20] = experiment: Antiviral activity against Influenza A virus H1N1 infected in MDCK cells assessed as inhibition of virus-induced cytopathogenicity after 4 days by colorimetric formazan-based MTS assay; format: functional, organism-based; conditions: 96 h
Influenza A virus [21] = experiment: Antiviral activity against Influenza A virus H3N2 infected in MDCK cells assessed as inhibition of virus-induced cytopathogenicity after 4 days by colorimetric formazan-based MTS assay; format: functional, organism-based; conditions: 96 h
Influenza B virus [22] = experiment: Antiviral activity against Influenza B virus infected in MDCK cells assessed as inhibition of virus-induced cytopathogenicity after 4 days by colorimetric formazan-based MTS assay; format: functional, organism-based; conditions: 96 h
Human betaherpesvirus 5 [23] = experiment: Antiviral activity against Cytomegalovirus AD-169 infected in HEL cells assessed as inhibition of virus plaque formation after 4 days; format: functional, organism-based; conditions: Human betaherpesvirus 5, AD169, HEL, 96 h
Human betaherpesvirus 5 [24] = experiment: Antiviral activity against Human cytomegalovirus Davis infected in HEL cells assessed as inhibition of virus plaque formation after 4 days; format: functional, organism-based; conditions: Human betaherpesvirus 5, Davis, 96 h
HeLa = experiment: Cytotoxicity against human HeLa cells assessed as cell viability by colorimetric formazan-based MTS assay
Human alphaherpesvirus 3 [25] = experiment: Antiviral activity against […] expressing thymidine kinase infected in HEL cells assessed as reduction of virus plaque formation after 4 days; format: functional, cell-based; conditions: Human alphaherpesvirus 3, strain Oka vaccine, 96 h
Human alphaherpesvirus 3 [26] = experiment: Antiviral activity against thymidine kinase-deficient […] infected in HEL cells assessed as reduction of virus plaque formation after 4 days; format: functional, organism-based; conditions: Human alphaherpesvirus 3, 07-1, HEL, 96 h
[27] = Cytotoxicity against cat CRFK cells assessed as cell viability by colorimetric formazan-based MTS assay; design: species or system Felis catus; conditions: crfk
[28] = test system: Feline infectious peritonitis virus; experiment: Antiviral activity against FIPV infected in cat CRFK cells assessed as inhibition of virus-induced cytopathic effect after 4 days by colorimetric formazan-based MTS assay; format: functional, cell-based; conditions: Alphacoronavirus 1, CRFK, 96 h
Felid alphaherpesvirus 1 = experiment: Antiviral activity against Feline herpesvirus infected in cat CRFK cells assessed as inhibition of virus-induced cytopathic effect after 4 days by colorimetric formazan-based MTS assay; format: functional, organism-based; conditions: Felid alphaherpesvirus 1, CRFK, 96 h
[29] = test system: Human immunodeficiency virus 1; experiment: Antiviral activity against HIV1 infected in human CEM cells assessed as inhibition of virus-induced cytopathic effect after 4 days; format: functional, organism-based; conditions: Human immunodeficiency virus 1, CCRF-CEM, 96 h
Outline: (§5)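 CEM T-lymphocytes (~3 × 10^5 cells/ml) were infected with HIV-1 IIIB or HIV-2 ROD at ~100 CCID50, then immediately plated with a range of compound concentrations. Giant cell formation was scored microscopically after 4 days at 37 °C. Cytostatic activity was tested in parallel in uninfected CEM cells.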

[30] = test system: Human immunodeficiency virus 2; experiment: Antiviral activity against HIV2 infected in human CEM cells assessed as inhibition of virus-induced cytopathic effect after 4 days; format: functional, organism-based; conditions: Human immunodeficiency virus 2, CCRF-CEM, 96 h; outline: as §5
[31] = Inhibition of beta-hematin formation assessed as Ferriprotoporphyrin IX biomineralisation at 1 mg/ml after 24 hrs; format: functional
Outline: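 Hemin chloride (0.5 mg/ml in DMSO) mixed with 0.5 M sodium acetate buffer pH 4.4 and drug or solvent control, incubated 37 °C for 24 h. Pellet washed with DMSO to remove unreacted hemin, dissolved in 0.1 N NaOH, absorbance read at 405 nm; percent inhibition relative to control. Highest concentration tested 1 mg/ml.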

SMILES	IC50 (Plasmodium falciparum [1])	IC50 (Plasmodium falciparum [2])	Ratio IC50 (Plasmodium falciparum [3])	CC50 (MDCK)	MCC [4]	Ratio CC50/IC50 [5]	MCC [6]	EC50 (Human respirovirus 3)	EC50 [7]	EC50 (Sindbis virus)	EC50 (Coxsackievirus B4 [8])	EC50 (Punta Toro virus)	EC50 (Human alphaherpesvirus 1 [9])	EC50 (Human alphaherpesvirus 2)	EC50 [10]	EC50 (Human alphaherpesvirus 1 [11])	MCC [12]	MCC [13]	EC50 [14]	EC50 (Coxsackievirus B4 [15])	also measured
CCOC(=O)c1c(C)nc(NCCCNc2ccnc3cc(Cl)ccc23)nc1C	0.0631 µM	0.161 µM	2.548	58.2 µM	20 µM	361.89	> 100 µM	> 100 µM	> 100 µM	> 100 µM	> 100 µM	> 100 µM	> 100 µM	> 100 µM	> 100 µM	> 100 µM	≥ 100 µM	> 100 µM	> 100 µM	> 100 µM	EC50 [16]: > 100 µM; EC50 (Influenza A virus [17]): > 4 µM; EC50 (Influenza A virus [18]): > 4 µM; EC50 (Influenza B virus [19]): > 4 µM; EC50 (Influenza A virus [20]): > 4 µM; EC50 (Influenza A virus [21]): > 4 µM; EC50 (Influenza B virus [22]): > 4 µM; EC50 (Human betaherpesvirus 5 [23]): 8.94 µM; EC50 (Human betaherpesvirus 5 [24]): 8.18 µM; CC50 (HeLa): 17.5 µM; EC50 (Human alphaherpesvirus 3 [25]): 9.62 µM; EC50 (Human alphaherpesvirus 3 [26]): > 20 µM; CC50 [27]: > 100 µM; EC50 [28]: > 100 µM; EC50 (Felid alphaherpesvirus 1): > 100 µM; EC50 [29]: > 2 µM; EC50 [30]: > 2 µM; inhibition [31]: 66%
CCOC(=O)c1c(C)nc(NCCCCNc2ccnc3cc(Cl)ccc23)nc1C	0.0421 µM	1.66 µM	39.422	0.8 µM	4 µM	0.48	100 µM	> 20 µM	> 20 µM	> 20 µM	> 20 µM	> 20 µM	> 100 µM	> 20 µM	> 100 µM	> 100 µM	> 20 µM	≥ 20 µM	> 20 µM	> 20 µM	EC50 [16]: > 20 µM; EC50 (Influenza A virus [17]): > 0.8 µM; EC50 (Influenza A virus [18]): > 0.8 µM; EC50 (Influenza B virus [19]): > 0.8 µM; EC50 (Influenza A virus [20]): > 0.8 µM; EC50 (Influenza A virus [21]): > 0.8 µM; EC50 (Influenza B virus [22]): > 0.8 µM; EC50 (Human betaherpesvirus 5 [23]): > 4 µM; EC50 (Human betaherpesvirus 5 [24]): 5.23 µM; CC50 (HeLa): 6.07 µM; EC50 (Human alphaherpesvirus 3 [25]): 9.26 µM; EC50 (Human alphaherpesvirus 3 [26]): > 20 µM; CC50 [27]: 14.5 µM; EC50 [28]: > 4 µM; EC50 (Felid alphaherpesvirus 1): > 4 µM; EC50 [29]: > 2 µM; EC50 [30]: > 2 µM; inhibition [31]: 100%
CCOC(=O)c1c(C)nc(NCCCNc2ccnc3cc(Cl)ccc23)nc1-c1ccccc1	0.247 µM	0.0522 µM	0.21	0.8 µM	0.8 µM	15.33	100 µM	> 20 µM	> 20 µM	> 20 µM	> 20 µM	> 20 µM	> 100 µM	> 100 µM	> 100 µM	> 100 µM	> 20 µM	> 100 µM	> 100 µM	> 100 µM	EC50 [16]: > 100 µM; EC50 (Influenza A virus [17]): > 0.16 µM; EC50 (Influenza A virus [18]): > 0.16 µM; EC50 (Influenza B virus [19]): > 0.16 µM; EC50 (Influenza A virus [20]): > 0.16 µM; EC50 (Influenza A virus [21]): > 0.16 µM; EC50 (Influenza B virus [22]): > 0.16 µM; EC50 (Human betaherpesvirus 5 [23]): 4 µM; EC50 (Human betaherpesvirus 5 [24]): 4 µM; CC50 (HeLa): 7.07 µM; EC50 (Human alphaherpesvirus 3 [25]): > 4 µM; EC50 (Human alphaherpesvirus 3 [26]): > 20 µM; CC50 [27]: 15.9 µM; EC50 [28]: > 4 µM; EC50 (Felid alphaherpesvirus 1): > 4 µM; EC50 [29]: > 2 µM; EC50 [30]: > 2 µM; inhibition [31]: 100%
